Assay results reported in ChEMBL document CHEMBL4376844, “A Novel Decalin-Based Bicyclic Scaffold for FKBP51-Selective Ligands” (J Med Chem, 2020).
Active and inactive are the calls of the source. No cut-off for these calls is given here.

Assays:
[1] = test system: KB; assay: Induction of apoptosis in human KB/HeLa cells overexpressing FKBP51 assessed as early apoptotic cells at 1 uM incubated for 40 hrs by AnnexinV-FITC and propidium iodide staining based flow cytometry analysis (reference value: 3.5%); format: functional
[2] = test system: KB; assay: Induction of apoptosis in human KB/HeLa cells overexpressing FKBP51 assessed as late apoptotic cells at 1 uM incubated for 40 hrs by AnnexinV-FITC and propidium iodide staining based flow cytometry analysis (reference value: 3.4%); format: functional
[3] = test system: KB; assay: Induction of apoptosis in human KB/HeLa cells overexpressing FKBP51 assessed as viable cells at 1 uM incubated for 40 hrs by AnnexinV-FITC and propidium iodide staining based flow cytometry analysis (reference value: 87.7%); format: functional; conditions: read-out: Activity
[4] = test system: KB; assay: Induction of apoptosis in human KB/HeLa cells overexpressing FKBP51 assessed as necrotic cells at 1 uM incubated for 40 hrs by AnnexinV-FITC and propidium iodide staining based flow cytometry analysis (reference value: 5.4%); format: functional
[5] = test system: KB; assay: Induction of apoptosis in human KB/HeLa cells overexpressing FKBP51 assessed as necrotic cells at 25 uM incubated for 40 hrs by AnnexinV-FITC and propidium iodide staining based flow cytometry analysis (reference value: 5.4%); format: functional
[6] = test system: KB; assay: Cytotoxicity against human KB/HeLa cells overexpressing FKBP51 assessed as induction of cell death incubated for 72 hrs by propidium iodide based flow cytometry analysis; format: functional
How it was run: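 KB cells exposed to a range of compound doses for 72 h. 1×10^5 cells washed in PBS, then permeabilized in 0.1% sodium citrate, 0.1% Triton X-100 and 50 µg/mL propidium iodide for 30 min at 4°C in the dark. Nuclear DNA content read by flow cytometry on a log scale with debris gated out by forward scatter; % hypodiploid nuclei taken as dead cells. Four experiments, each in triplicate.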

[7] = test system: KB; assay: Cytotoxicity against human KB/HeLa cells overexpressing FKBP51 assessed as induction of cell death by measuring hypodiploid cells at 60 uM incubated for 72 hrs by propidium iodide based flow cytometry analysis (reference value: 4.7%); format: functional
[8] = target: T1, Peptidyl-prolyl cis-trans isomerase FKBP4 (Homo sapiens, UniProt Q02790); assay: Inhibition of human full length N-terminal His-tagged/C-terminal FLAG tagged FKBP52 expressed in Escherichia coli BL21 (DE3) cells incubated for 30 mins by competitive fluorescence polarization assay; conditions: 0.5 h
T1 sequence (Q02790 whole entry): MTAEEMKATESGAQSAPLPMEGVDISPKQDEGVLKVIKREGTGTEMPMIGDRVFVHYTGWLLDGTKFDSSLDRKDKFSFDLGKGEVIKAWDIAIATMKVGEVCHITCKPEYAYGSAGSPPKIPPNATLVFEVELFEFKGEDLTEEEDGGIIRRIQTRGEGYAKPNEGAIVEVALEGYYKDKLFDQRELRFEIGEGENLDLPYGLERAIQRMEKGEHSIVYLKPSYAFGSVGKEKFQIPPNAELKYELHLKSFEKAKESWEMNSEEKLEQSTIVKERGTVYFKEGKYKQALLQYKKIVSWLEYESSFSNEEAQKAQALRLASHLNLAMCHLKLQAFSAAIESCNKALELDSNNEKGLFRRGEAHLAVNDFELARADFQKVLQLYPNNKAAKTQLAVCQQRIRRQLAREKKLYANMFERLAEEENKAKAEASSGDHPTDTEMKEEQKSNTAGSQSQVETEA

[9] = test system: KB; assay: Induction of apoptosis in human KB/HeLa cells overexpressing FKBP51 assessed as increase in early apoptotic cells incubated for 40 hrs by annexin V and propidium iodide based flow cytometry analysis; format: functional, cell-based
[10] = test system: KB; assay: Cytotoxicity against human KB/HeLa cells overexpressing FKBP51 assessed as induction of cell death by measuring hypodiploid cells at 20 uM incubated for 72 hrs by propidium iodide based flow cytometry analysis (reference value: 4.7%); format: functional
[11] = test system: KB; assay: Induction of apoptosis in human KB/HeLa cells overexpressing FKBP51 assessed as late apoptotic cells at 12 uM incubated for 40 hrs by AnnexinV-FITC and propidium iodide staining based flow cytometry analysis (reference value: 3.4%); format: functional
[12] = test system: HeLa; assay: Induction of apoptosis in human HeLa cells expressing low leves of FKBP51 at 50 uM incubated for 40 hrs by AnnexinV-FITC and propidium iodide staining based flow cytometry analysis; format: functional, cell-based
[13] = test system: KB; assay: Cytotoxicity against human KB/HeLa cells overexpressing FKBP51 assessed as induction of cell death by measuring hypodiploid cells at 1 uM incubated for 72 hrs by propidium iodide based flow cytometry analysis (reference value: 4.7%); format: functional
[14] = test system: KB; assay: Induction of apoptosis in human KB/HeLa cells overexpressing FKBP51 assessed as late apoptotic cells at 25 uM incubated for 40 hrs by AnnexinV-FITC and propidium iodide staining based flow cytometry analysis (reference value: 3.4%); format: functional
[15] = test system: KB; assay: Induction of apoptosis in human KB/HeLa cells overexpressing FKBP51 assessed as viable cells at 12 uM incubated for 40 hrs by AnnexinV-FITC and propidium iodide staining based flow cytometry analysis (reference value: 87.7%); format: functional; conditions: read-out: Activity
[16] = test system: KB; assay: Induction of apoptosis in human KB/HeLa cells overexpressing FKBP51 assessed as early apoptotic cells at 50 uM incubated for 40 hrs by AnnexinV-FITC and propidium iodide staining based flow cytometry analysis (reference value: 3.5%); format: functional
[17] = test system: KB; assay: Induction of apoptosis in human KB/HeLa cells overexpressing FKBP51 assessed as early apoptotic cells at 25 uM incubated for 40 hrs by AnnexinV-FITC and propidium iodide staining based flow cytometry analysis (reference value: 3.5%); format: functional
[18] = test system: KB; assay: Induction of apoptosis in human KB/HeLa cells overexpressing FKBP51 assessed as late apoptotic cells at 50 uM incubated for 40 hrs by AnnexinV-FITC and propidium iodide staining based flow cytometry analysis (reference value: 3.4%); format: functional
[19] = test system: KB; assay: Induction of apoptosis in human KB/HeLa cells overexpressing FKBP51 assessed as viable cells at 50 uM incubated for 40 hrs by AnnexinV-FITC and propidium iodide staining based flow cytometry analysis (reference value: 87.7%); format: functional; conditions: read-out: Activity
[20] = test system: KB; assay: Cytotoxicity against human KB/HeLa cells overexpressing FKBP51 assessed as induction of cell death by measuring hypodiploid cells at 6 uM incubated for 72 hrs by propidium iodide based flow cytometry analysis (reference value: 4.7%); format: functional
[21] = test system: KB; assay: Induction of apoptosis in human KB/HeLa cells overexpressing FKBP51 assessed as necrotic cells at 50 uM incubated for 40 hrs by AnnexinV-FITC and propidium iodide staining based flow cytometry analysis (reference value: 5.4%); format: functional
[22] = test system: KB; assay: Induction of apoptosis in human KB/HeLa cells overexpressing FKBP51 assessed as viable cells at 25 uM incubated for 40 hrs by AnnexinV-FITC and propidium iodide staining based flow cytometry analysis (reference value: 87.7%); format: functional; conditions: read-out: Activity
[23] = test system: KB; assay: Induction of apoptosis in human KB/HeLa cells overexpressing FKBP51 assessed as necrotic cells at 12 uM incubated for 40 hrs by AnnexinV-FITC and propidium iodide staining based flow cytometry analysis (reference value: 5.4%); format: functional
[24] = target: T2, Peptidyl-prolyl cis-trans isomerase FKBP5 (Homo sapiens, UniProt Q13451); assay: Inhibition of human full length N-terminal His-tagged/C-terminal FLAG tagged FKBP51 expressed in Escherichia coli BL21 (DE3) cells incubated for 30 mins by competitive fluorescence polarization assay
T2 sequence (Q13451 whole entry): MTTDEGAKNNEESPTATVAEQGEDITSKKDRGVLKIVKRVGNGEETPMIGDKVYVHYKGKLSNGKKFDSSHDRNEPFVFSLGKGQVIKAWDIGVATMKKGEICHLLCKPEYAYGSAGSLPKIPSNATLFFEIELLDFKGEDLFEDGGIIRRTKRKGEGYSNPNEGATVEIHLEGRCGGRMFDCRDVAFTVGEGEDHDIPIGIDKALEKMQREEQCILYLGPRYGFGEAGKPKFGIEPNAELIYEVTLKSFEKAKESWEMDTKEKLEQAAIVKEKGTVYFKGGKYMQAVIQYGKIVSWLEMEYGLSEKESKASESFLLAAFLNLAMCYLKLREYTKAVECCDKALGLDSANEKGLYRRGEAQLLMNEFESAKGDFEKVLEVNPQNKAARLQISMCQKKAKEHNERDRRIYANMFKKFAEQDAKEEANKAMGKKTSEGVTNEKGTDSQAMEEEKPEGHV

[25] = test system: KB; assay: Induction of apoptosis in human KB/HeLa cells overexpressing FKBP51 assessed as early apoptotic cells at 12 uM incubated for 40 hrs by AnnexinV-FITC and propidium iodide staining based flow cytometry analysis (reference value: 3.5%); format: functional

COc1ccc(CC[C@@H](OC(=O)[C@@H]2CCCCN2C(=O)[C@H](c2cc(OC)c(OC)c(OC)c2)C2CCCCC2)c2cccc(OCC(=O)O)c2)cc1OC
Activity [1]: 20.2% | Activity [2]: 12.6% | viability at 1 µM [3]: 65.1% | Activity [4]: 2.1%

COc1ccc(CCC(OC(=O)C2CCCCN2C(=O)[C@@H]2C[C@@H](O)[C@@H](O)[C@@H]3CCCC[C@H]32)c2cccc(OCCN3CCOCC3)c2)cc1OC (single isomer, unassigned)
Activity [5]: 6.8% | Activity [6]: Dose-dependent effect | Activity [7]: 26.1% | inhibition (INH) [8]: Not Active | Activity [9]: Dose-dependent effect | Activity [10]: 15.3% | Activity [11]: 6.6% | Activity [12]: Active | Activity [13]: 5.6% | Activity [14]: 9.6% | viability at 12 µM [15]: 73.7% | Activity [16]: 21.7% | Activity [17]: 11.1% | Activity [18]: 11.4% | viability at 50 µM [19]: 58.9% | Activity [20]: 11.6% | Activity [21]: 8.1% | viability at 25 µM [22]: 72.5% | Activity [23]: 9.6% | Ki [24]: 280 nM | Activity [25]: 10.1%
